The results in this text go back to ChEMBL document CHEMBL1123492, “Carboxyl-modified amino acids and peptides as protease inhibitors” (J Med Chem, 1986).

Substrate in the data set: O=C(CNC(=O)OCc1ccccc1)Oc1ccc([N+](=O)[O-])cc1
Put plainly: Michaelis constant against papain. As to conditions: Carica papaya. The method, boiled down: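 Papain activated 45 min at 25 °C in 50 mM phosphate pH 6.2 with 1 mM EDTA and 0.25 mM cysteine, made fresh daily. N-Cbz-Gly p-nitrophenyl ester hydrolysis at 25 °C read at 340 nm (Δε 6000 M⁻¹ cm⁻¹), corrected for nonenzymic hydrolysis. Compounds in acetonitrile or DMF, final <2.5% v/v. Reversible Ki by Lineweaver–Burk; irreversible Ki and k2 by Kitz–Wilson.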

B1: Papain (Carica papaya), P00784 (protein)
chain: MAMIPSISKLLFVAICLFVYMGLSFGDFSIVGYSQNDLTSTERLIQLFESWMLKHNKIYKNIDEKIYRFEIFKDNLKYIDETNKKNNSYWLGLNVFADMSNDEFKEKYTGSIAGNYTTTELSYEEVLNDGDVNIPEYVDWRQKGAVTPVKNQGSCGSCWAFSAVVTIEGIIKIRTGNLNEYSEQELLDCDRRSYGCNGGYPWSALQLVAQYGIHYRNTYPYEGVQRYCRSREKGPYAAKTDGVRQVQPYNEGALLYSIANQPVSVVLEAAGKDFQLYRGGIFVGPCGNKVDHAVAAVGYGPNYILIKNSWGTGWGENGYIRIKRGTGNSYGVCGLYTSSFYPVKN
What is called Km is the substrate concentration at which the rate is half of its maximum. For B1, the Km turned out to be 10.3 µM.
